Assay results gathered from unrelated publications.
Protocols differ between the studies behind these lines.
CDK4: Cyclin-dependent kinase 4 (CDK4, Homo sapiens, UniProt P11802)
REN: Renin (REN, Homo sapiens, UniProt P00797)

| Structure (SMILES) | target | observed | action | technique | concentration | inhibition [%] |
| --- | --- | --- | --- | --- | --- | --- |
| CCOC(=O)[C@H]1Cc2c(cc([N+](=O)[O-])cc2[N+](=O)[O-])[C@@H](O)[C@@]12C(=O)Nc1cc(Cl)ccc12 | CDK4 | cell-free assay | inhibitor | TR-FRET | 1 µM | 61.2 |
| COc1cc(Nc2ncc(F)c(Nc3ccc4c(n3)NC(=O)C(C)(C)O4)n2)cc(OC)c1OC | Serine/threonine-protein kinase DCLK1 (DCLK1, Homo sapiens, UniProt O15075) | binding |  |  | 10 µM | 59 |
| N=C(N)c1ccc2cc(OC(=O)c3ccc(N=C(N)N)cc3)ccc2c1 | REN | enzyme activity | inhibitor |  | 10 µM | 45 |
| Cn1cc(-c2cc(F)cc(N3CCn4c(cc5c4CCCC5)C3=O)c2CO)cc(Nc2ccc(N3CCN(C4COC4)CC3)cn2)c1=O | Serine/threonine-protein kinase 3 (STK3, Homo sapiens, UniProt Q13188) | enzyme activity | inhibitor |  | 0.1 µM | 13 |
| CCOC(=O)[C@H]1Cc2c(cc([N+](=O)[O-])cc2[N+](=O)[O-])[C@@H](O)[C@@]12C(=O)Nc1ccc(F)cc12 | CDK4 | cell-free assay | inhibitor | TR-FRET | 1 µM | 53.9 |
| COCCCOc1cc(C[C@@H](C[C@H](N)[C@@H](O)C[C@H](C(=O)NCC(C)(C)C(N)=O)C(C)C)C(C)C)ccc1OC | REN | enzyme activity | inhibitor |  | 100 pM | 0 |
| Clc1ccc2c(C3CCN(CCc4c[nH]c5ccccc45)CC3)c[nH]c2c1 | Amine oxidase [flavin-containing] A (Maoa, Rattus norvegicus, UniProt P21396) | ligand displacement |  | radioligand | 10 µM | 15 |
| CCOC(=O)[C@H]1Cc2c(cc([N+](=O)[O-])cc2[N+](=O)[O-])[C@H](O)[C@]12C(=O)Nc1ccc(Cl)cc12 | CDK4 | cell-free assay | inhibitor | TR-FRET | 1 µM | 45.2 |
| CCOC(=O)c1ccc(OC(=O)CCCCCNC(=N)N)cc1 | REN | enzyme activity | inhibitor |  | 10 µM | 0 |
| CC(C)C[C@H](NC(=O)[C@H](Cc1ccccc1)NC(=O)c1cnccn1)B(O)O | GZMA (Homo sapiens, UniProt P12544) | enzyme activity | inhibitor |  | 33 µM | 72.4 |
| C#Cc1n[nH]c2c(-c3cn(C(C)c4ccccn4)c(=O)[nH]c3=O)cc(F)cc12 (stereo not shown) | Ephrin type-A receptor 5 (EPHA5, Homo sapiens, UniProt P54756) | enzyme activity | inhibitor |  | 1 µM | 4 |
| CCOC(=O)[C@H]1Cc2c(cc([N+](=O)[O-])cc2[N+](=O)[O-])[C@H](O)[C@]12C(=O)Nc1ccc(C)cc12 | CDK4 | cell-free assay | inhibitor | TR-FRET | 1 µM | 27.1 |
| C[C@H](C(=O)N[C@H]1COc2ccccc2[C@@H]1S(C)(=O)=O)c1ccc(F)cc1 | REN | enzyme activity | inhibitor |  | 10 µM | -2 |
